Assay outcomes as filed in PubChem.
Hits are enriched below; roughly 1.2% of the tested compounds scored in any of these assays.
proCasp7 act: counter-screen for procaspase-3 activators: activators of human procaspase-7; P55210; recombinant procaspase-7, Ac-DEVD-pNA absorbance 405 nm; D23A/D198A/D206A triple mutant, cannot self-cleave; scale: DMSO 0, 5 µM enzyme 100; activation, % at 8.5 µM; hit rate 0.093% among 330,000;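 active = percent activation above the screen-wide mean plus 3 SD, cut at about 25% in these data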
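buffer or medium = Zinc-free HEPES/NaCl buffer, pH 7.4 | material = Procaspase-7 triple mutant (PC-7 D3A) | input = 2 µM procaspase-7 mutant as dispensed | signal = Epi-absorbance of released pNA at 405 nm, two timepoints | timing = 1 h preincubation, 2 h reaction | replicates = singlicate compound testing | evaluation = % activation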
procasp3 activ: procaspase-3 (human) activation | P42574 | recombinant procaspase-3 D3A, Ac-DEVD-pNA absorbance 405 nm | activation, % at 8.5 µM | hit rate 0.11% among 330,000 | AID 463141;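 active = activation above the mean of all tested compounds plus 3 SD, cut at about 21% in these data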
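System: Procaspase-3 D3A mutant. Medium: Zinc-free 300 mM NaCl, 50 mM HEPES, 0.01% Triton X-100. Schedule: 1 h preincubation plus 2 h reaction at 25 °C. Measured by: 405 nm absorbance of p-nitroaniline, reads at 0 and 120 min. Read-out: percent activation relative to control range.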
PP1 counter: blocks human PP1-alpha phosphatase, a PP5 counter-screen; hit rate 0.9% among 320,000; inhibition, % at 6.7 µM; purified PP1alpha, OMFP fluorescence; AID 2235; P62136;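 active = inhibition above the mean inhibition of all tested compounds plus 3 SD, computed separately for each screening campaign, cut at about 15% in these data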
Target sequence (P62136 whole entry, looked up): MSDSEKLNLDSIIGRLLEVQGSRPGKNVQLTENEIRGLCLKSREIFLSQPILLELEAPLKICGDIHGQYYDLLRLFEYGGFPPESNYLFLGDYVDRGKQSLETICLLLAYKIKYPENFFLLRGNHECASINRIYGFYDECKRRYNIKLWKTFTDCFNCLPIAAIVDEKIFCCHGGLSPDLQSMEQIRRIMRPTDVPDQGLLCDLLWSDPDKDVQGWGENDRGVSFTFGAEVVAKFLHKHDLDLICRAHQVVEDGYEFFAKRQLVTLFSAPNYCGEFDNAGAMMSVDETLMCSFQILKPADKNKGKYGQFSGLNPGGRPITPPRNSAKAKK
PP5 inh: PP5 (human) phosphatase inhibition | hit rate 0.18% among 320,000 | purified PP5c, OMFP substrate fluorescence | inhibition, % at 6.7 µM | AID 1987 | P53041;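 active = inhibition above the campaign's mean inhibition across all tested compounds plus 3 SD, cut at about 9.5% in these data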
PP5 conf: confirmation of human PP5 phosphatase inhibitors | shares compounds with PP5 inh | Purified PP5, fluorogenic phosphatase substrate, fluorescence | inhibition, % at 6.7 µM | hit rate 22% among 460; in the data active = inhibition above about 9.5%
PP1 inh counter: PP1 phosphatase inhibition, counter-screen for PP5 inhibitors; shares compounds with PP5 inh; PP1 enzyme, fluorescent phosphatase substrate; inhibition, % at 6.7 µM; hit rate 4% among 460; AID 2355; in the data active = inhibition above about 16%
Each line names hits and unclear results; the compound was inactive in the other large screens (follow-up assays come after a bar, where shown).

Nc1nnc(SCc2ccc(F)cc2Cl)s1	PP5 inh 13 | PP5 conf inactive | PP1 inh counter inactive
CC[C@]12c3[nH]c4ccc(Cl)cc4c3CCN1C(=O)[C@@H](CC(=O)NCCC1=CCCCC1)C[C@@H]2C(=O)N1CCN(C(=O)c2ccco2)CC1	none (no result: PP1 counter, PP5 inh)
CCc1nnc(NS(=O)(=O)c2ccc(NC(=O)c3cccc([N+](=O)[O-])c3)cc2)s1	none
CC(NCC(=O)Nc1cc(S(=O)(=O)N2CCCCCC2)ccc1Cl)c1ccccc1 (stereo unspecified)	none
CCOc1ccc(-c2[nH]ncc2Oc2cccc(OC)c2)c(O)c1	PP5 inh 12 | PP5 conf inactive | PP1 inh counter inactive
COC(=O)[C@]1(Cc2ccccc2)N[C@H](CN(C)C(=O)Nc2ccc(OC)cc2)[C@@H]2C(=O)N(Cc3ccccc3)C(=O)[C@@H]21	none (no result: PP1 counter, PP5 inh)
CCCn1c(SCC(=O)NC2CCCC2)nnc1-c1ccccn1	PP5 inh 11 | PP5 conf inactive | PP1 inh counter inactive
COc1ccc(-c2cn(-c3ccc(Cl)cc3)c3[n+]2CCCCC3)cc1	PP5 inh 19 | PP5 conf inactive | PP1 inh counter inactive
COc1ccc(/C=C/C(=O)NC(=S)NNC(=O)c2cnccn2)cc1	none
CCc1ccc(CN(C)C(=O)CCc2nc3ccccc3n(-c3ccc(OC)cc3)c2=O)cc1	PP5 inh 10 | PP5 conf inactive | PP1 inh counter inactive
Oc1c(Br)cc(Br)cc1C=Nc1ccc2[nH]ncc2c1	PP1 counter 90
COC(=O)c1c(NC(=O)CN2C(=O)NC3(CCC(C(C)(C)C)CC3)C2=O)sc2c1CCCCC2 (stereo unspecified)	none
CCOC(=O)C1=C(COC(=O)Cc2c(F)cccc2Cl)NC(=O)NC1C (stereo unspecified)	none
Cc1ccc(S(=O)(=O)/N=C2/C=C(Sc3ncn[nH]3)C(=O)c3ccccc32)cc1	PP5 inh 13 | PP5 conf 23 | PP1 inh counter 24
Cc1ccc(S(=O)(=O)/N=C2/C=C(Sc3ncn[nH]3)C(=O)c3ccccc32)c(C)c1	PP5 inh 13 | PP5 conf 36 | PP1 inh counter inactive
O=C(CNCc1ccc(F)cc1)Nc1cc(S(=O)(=O)N2CCOCC2)ccc1Cl	none (no result: PP1 counter, PP5 inh)
Cc1nc2c(ncn2-c2ccccc2)c(=O)n1NC(=O)CN1CCCCC1	PP5 inh 13 | PP5 conf inactive | PP1 inh counter inactive
NS(=O)(=O)c1ccc(N2N=C(c3ccccc3)CC2c2ccc(F)cc2)cc1 (stereo unspecified)	proCasp7 act 86, procasp3 activ 64
COC(=O)Cn1c(N)[n+](Cc2ccccc2)c2ccccc21	none
CCOc1ccc(N=C/C=C/c2ccccc2)c(O)c1	PP5 inh 9.9 | PP5 conf inactive | PP1 inh counter inactive
COc1ccc(NS(=O)(=O)c2cccc(C(=O)N/N=C/c3ccc4c(c3)OCCO4)c2)cc1	PP1 counter 17
CN(C)c1ccc(C(=O)c2ccccc2C(=O)O)c(O)c1	none
Nc1c(N2CCCC2)cc(Cl)c2nonc12	none
Cc1ccc(S(=O)(=O)/N=C2\C=C(Nc3cccc(C(=O)O)c3)C(=O)c3ccccc32)c(C)c1	PP5 inh 9.8 | PP5 conf 36 | PP1 inh counter inactive
COc1ccc(CC(=O)NC2CCCCCC2)c(OC)c1	none
C#CCOCCOCCOCCNc1nc(N2CCN(C(=O)[C@H](CCCCN)n3cc([C@@H](N)C(C)CC)nn3)CC2)nc(N2CCN(C(=O)[C@H](Cc3cc4ccccc4[nH]3)n3cc([C@@H](N)CC(C)C)nn3)CC2)n1 (stereo partly specified)	none
COc1ccc(C2c3c(-c4ccccc4O)n[nH]c3C(=O)N2Cc2ccco2)cc1OC (stereo unspecified)	none
CSCCC(NC(=O)c1ccccc1)C(=O)N1CC(C)OC(C)C1 (stereo unspecified)	none
CCCCN(CCCC)c1ccc(C(=O)c2ccccc2C(=O)O)c(O)c1	PP1 counter 16.9
CCCCn1c(NC(=O)c2ccccc2Cl)c(C#N)c2nc3ccccc3nc21	PP5 inh 12 | PP5 conf 40 | PP1 inh counter 27
COc1ccc(-c2cnc3n2CCCCC3)cc1	none
CC1CC(c2ccccc2)n2nc(NC(=O)CCc3ccccc3)nc2N1 (stereo unspecified)	PP1 counter 18
COc1ccc(C(=O)C2CCN(CC(=O)NCc3ccccc3)CC2)cc1	none
CCOC(=O)NC(=O)CSc1ccc(S(=O)(=O)N(C)C2CCCCC2)cn1	none
